Reference: ChEMBL document CHEMBL1131478 (J Med Chem, 1998)

Tests used:
[1] = biological target: Matrix metalloproteinase-9 (Homo sapiens, UniProt P14780); test: Inhibitory activity against human gelatinase B (Matrix metalloprotease-9)
[2] = biological target: 72 kDa type IV collagenase (Homo sapiens, UniProt P08253); test: Inhibitory activity against human gelatinase A (matrix metalloprotease-2 MMP2)
[3] = Maximum plasma concentration (Cmax) after p.o. administration of 200 mg/kg in mice; assay type: ADME, organism-based; set-up: dose 200 mg/kg, route oral; details: mouse, po
Procedure, shortened: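 Single 200 mg/kg oral dose in mice, given in 0.5% methyl cellulose. Blood drawn at various time points. Plasma drug extracted with CH3CN and quantified by reverse-phase C18 HPLC using a CH3CN gradient with 0.1% TFA. Peak plasma level taken as Cmax.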

Chain of 72 kDa type IV collagenase (P08253 whole entry): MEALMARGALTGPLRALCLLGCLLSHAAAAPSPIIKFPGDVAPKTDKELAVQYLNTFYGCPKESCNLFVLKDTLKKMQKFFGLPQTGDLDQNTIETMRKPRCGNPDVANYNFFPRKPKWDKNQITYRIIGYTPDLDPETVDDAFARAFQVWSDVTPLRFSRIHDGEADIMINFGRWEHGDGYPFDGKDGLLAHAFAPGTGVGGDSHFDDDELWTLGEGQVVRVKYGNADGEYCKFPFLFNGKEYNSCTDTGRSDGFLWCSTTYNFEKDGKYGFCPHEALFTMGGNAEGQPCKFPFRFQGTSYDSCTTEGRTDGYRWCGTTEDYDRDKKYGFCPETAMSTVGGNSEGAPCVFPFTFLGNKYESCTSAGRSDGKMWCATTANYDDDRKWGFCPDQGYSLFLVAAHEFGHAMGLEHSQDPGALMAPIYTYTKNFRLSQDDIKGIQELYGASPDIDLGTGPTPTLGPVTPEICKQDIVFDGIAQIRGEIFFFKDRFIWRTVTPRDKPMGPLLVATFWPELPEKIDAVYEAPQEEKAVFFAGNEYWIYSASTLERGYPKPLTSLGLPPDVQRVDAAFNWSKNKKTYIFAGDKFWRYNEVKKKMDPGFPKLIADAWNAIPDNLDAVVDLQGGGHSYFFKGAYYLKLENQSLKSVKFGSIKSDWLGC
Chain of Matrix metalloproteinase-9 (P14780 whole entry): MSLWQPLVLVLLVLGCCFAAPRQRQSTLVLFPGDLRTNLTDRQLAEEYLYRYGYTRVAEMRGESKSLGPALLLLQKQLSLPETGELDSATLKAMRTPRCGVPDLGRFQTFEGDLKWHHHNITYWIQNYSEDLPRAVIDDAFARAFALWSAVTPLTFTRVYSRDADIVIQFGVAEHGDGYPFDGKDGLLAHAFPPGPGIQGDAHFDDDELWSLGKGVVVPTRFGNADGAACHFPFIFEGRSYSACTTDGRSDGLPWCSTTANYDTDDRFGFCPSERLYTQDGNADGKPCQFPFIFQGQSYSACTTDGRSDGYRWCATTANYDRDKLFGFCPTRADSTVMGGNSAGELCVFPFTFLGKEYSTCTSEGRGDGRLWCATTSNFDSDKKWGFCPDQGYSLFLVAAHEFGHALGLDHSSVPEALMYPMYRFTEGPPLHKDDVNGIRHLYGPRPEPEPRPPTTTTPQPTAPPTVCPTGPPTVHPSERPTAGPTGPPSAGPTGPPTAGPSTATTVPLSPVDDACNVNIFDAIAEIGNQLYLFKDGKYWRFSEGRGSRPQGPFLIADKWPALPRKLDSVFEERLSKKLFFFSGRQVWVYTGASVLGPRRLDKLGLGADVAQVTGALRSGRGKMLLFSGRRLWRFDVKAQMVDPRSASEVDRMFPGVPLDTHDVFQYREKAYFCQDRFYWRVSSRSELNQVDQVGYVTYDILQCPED

Row | Structure (SMILES) | IC50 [1] | IC50 [2] | Cmax [3]
1 | CC(C)[C@@H](NS(=O)(=O)c1ccc(NC(=O)c2ccc([N+](=O)[O-])cc2)cc1)C(=O)O | 0.27 µM | < 0.04 µM | 
2 | O=C(O)[C@@H](Cc1c[nH]c2ccccc12)NS(=O)(=O)c1ccccc1 | 3.4 µM | > 1 µM | 
3 | O=C(O)[C@@H](Cc1c[nH]c2ccccc12)NS(=O)(=O)c1ccc(C#Cc2ccc([N+](=O)[O-])cc2)s1 | 0.023 µM |  | 
4 | COc1ccc(-c2ccc(S(=O)(=O)N[C@@H](C(=O)O)C(C)C)s2)cc1 | 0.072 µM | 0.066 µM | 97.5 µM
5 | O=C(NO)[C@@H](Cc1ccccc1)NS(=O)(=O)c1ccccc1 | 0.73 µM |  | 
6 | Cc1ccc(C#Cc2ccc(S(=O)(=O)N[C@@H](C(=O)O)C(C)C)cc2)cc1 | 1.2 µM | > 1 µM | 
7 | O=C(c1ccccc1)c1ccc(S(=O)(=O)N[C@H](Cc2c[nH]c3ccccc23)C(=O)O)cc1 | > 10 µM | > 1 µM | 
8 | CC(C)[C@@H](NS(=O)(=O)c1ccc(Oc2ccccc2)cc1)C(=O)O | 1.1 µM | > 1 µM | 334 µM
9 | O=C(N[C@H](Cc1ccccc1)C(=O)O)c1ccc(-c2ccccc2)cc1 | > 50 µM | > 1 µM | 
10 | O=C(NO)[C@H](Cc1ccccc1)NS(=O)(=O)c1ccccc1 | > 1000 µM |  | 
11 | O=C(O)[C@@H](Cc1c[nH]c2ccccc12)NS(=O)(=O)c1ccc(Cc2ccccc2)cc1 | > 10 µM | > 1 µM | 
12 | O=C(O)[C@@H](Cc1c[nH]c2ccccc12)NS(=O)(=O)c1ccc2oc3ccccc3c2c1 | > 10 µM | > 1 µM | 
13 | O=C(Nc1ccc(S(=O)(=O)N[C@H](Cc2c[nH]c3ccccc23)C(=O)O)cc1)c1ccccc1 |  | < 0.04 µM | 
14 | O=C(O)c1ccc(C#Cc2ccc(S(=O)(=O)N[C@H](Cc3c[nH]c4ccccc34)C(=O)O)cc2)cc1 | 8.8 µM | > 1 µM | 
15 | CC(C)[C@@H](NS(=O)(=O)c1ccc(Oc2ccccc2)cc1)C(=O)NO | 0.00054 µM | 0.002 µM | 5.8 µM
16 | COc1cccc(-c2ccc(S(=O)(=O)N[C@H](Cc3c[nH]c4ccccc34)C(=O)O)cc2)c1 | 1.1 µM | 1 µM | 
17 | COc1ccc(-c2ccc(S(=O)(=O)N[C@H](Cc3c[nH]c4ccccc34)C(=O)O)cc2)cc1 | 0.081 µM | 0.0065 µM | 3.5 µM
18 | O=C(O)[C@@H](Cc1c[nH]c2ccccc12)NS(=O)(=O)c1ccc(/N=N/c2ccccc2)cc1 | 0.35 µM | 0.05 µM | 
19 | COc1ccc(-n2nnc(-c3ccc(S(=O)(=O)N[C@H](Cc4c[nH]c5ccccc45)C(=O)O)cc3)n2)cc1 |  | 0.013 µM | 2.1 µM
20 | CC(C)[C@@H](NS(=O)(=O)c1ccc(NC(=O)c2ccccc2)cc1)C(=O)O | 2.1 µM | 0.05 µM | 
21 | COc1ccc(-c2ccc(S(=O)(=O)N[C@@H](C(=O)O)C(C)C)cc2)cc1 | 0.04 µM | < 0.1 µM | 89.9 µM
22 | Cc1ccc(C(=O)Nc2ccc(S(=O)(=O)N[C@H](Cc3ccccc3)C(=O)O)cc2)cc1 |  | < 0.04 µM | 
23 | O=C(O)[C@@H](Cc1ccccc1)NS(=O)(=O)c1ccc(-c2nnn(-c3ccccc3)n2)cc1 | 0.58 µM | 0.11 µM | 12.1 µM

Row | Structure (SMILES) | IC50 [1] | IC50 [2] | Cmax [3]
24 | O=C(Nc1ccccc1)Nc1ccc(S(=O)(=O)N[C@H](Cc2c[nH]c3ccccc23)C(=O)O)cc1 | > 10 µM | > 1 µM | 
25 | O=C(Nc1ccccc1)c1ccc(S(=O)(=O)N[C@H](Cc2c[nH]c3ccccc23)C(=O)O)cc1 | > 10 µM | > 1 µM | 
26 | O=C(N[C@H](Cc1ccccc1)C(=O)NO)c1ccc(-c2ccccc2)cc1 | > 50 µM | > 1 µM | 
27 | O=C(O)[C@@H](Cc1c[nH]c2ccccc12)NS(=O)(=O)c1ccc(C#Cc2ccccc2)cc1 | 0.24 µM | 0.05 µM | 
28 | O=C(Nc1ccc(S(=O)(=O)N[C@H](Cc2ccccc2)C(=O)O)cc1)c1ccccc1 |  | < 1 µM | 
29 | O=C(O)[C@@H](Cc1c[nH]c2ccccc12)NS(=O)(=O)c1ccc(Oc2ccccc2)cc1 | 0.25 µM | 0.05 µM | 
30 | Cc1ccc(C#Cc2ccc(S(=O)(=O)N[C@H](Cc3c[nH]c4ccccc34)C(=O)O)cc2)cc1 | 0.016 µM | 0.034 µM | 10.8 µM
31 | COc1ccc(C#Cc2ccc(S(=O)(=O)N[C@H](Cc3ccccc3)C(=O)O)cc2)cc1 | 7.8 µM | 1 µM | 
32 | Cc1ccc(C#Cc2ccc(S(=O)(=O)N[C@@H](C(=O)O)C(C)C)s2)cc1 | 0.014 µM | 0.053 µM | 284 µM
33 | CC(C)[C@@H](NS(=O)(=O)c1ccc(-c2nnn(-c3ccccc3)n2)cc1)C(=O)O |  | 0.13 µM | 
34 | O=C(O)[C@@H](Cc1ccccc1)NS(=O)(=O)c1ccc(-c2nnn(-c3ccc(C4CCCCC4)cc3)n2)cc1 |  | 0.28 µM | 
35 | COc1ccc(C#Cc2ccc(S(=O)(=O)N[C@H](Cc3ccccc3)C(=O)O)s2)cc1 | 0.024 µM | 0.01 µM | 119 µM
36 | O=C(O)[C@@H](Cc1c[nH]c2ccccc12)NS(=O)(=O)c1ccc2ccccc2c1 | > 10 µM | > 1 µM | 
37 | CSc1ccc(C(=O)Nc2ccc(S(=O)(=O)N[C@@H](C(=O)O)C(C)C)cc2)cc1 |  | 0.0067 µM | 8.3 µM
38 | O=C(O)[C@H](Cc1ccccc1)NS(=O)(=O)c1ccc(-c2ccccc2)cc1 | 0.8 µM |  | 
39 | O=C(O)[C@@H](Cc1c[nH]c2ccccc12)NS(=O)(=O)c1ccc(-c2nnn(-c3ccc(Br)cc3)n2)cc1 |  | 0.0083 µM | 2.5 µM
40 | O=C(O)[C@@H](Cc1c[nH]c2ccccc12)NS(=O)(=O)c1ccc(C#Cc2ccccc2[N+](=O)[O-])s1 | 1.5 µM | > 1 µM | 
41 | O=C(NO)[C@@H](Cc1c[nH]c2ccccc12)NS(=O)(=O)c1ccc(-c2ccccc2)cc1 | 0.005 µM | 0.0013 µM | 
42 | O=C(O)[C@@H](Cc1c[nH]c2ccccc12)NS(=O)(=O)c1ccc(-c2ccccc2)cc1 | 0.18 µM | 0.053 µM | 34.3 µM
43 | O=C(NO)[C@@H](Cc1ccccc1)NS(=O)(=O)c1ccc(-c2ccccc2)cc1 |  | 0.017 µM | 2.5 µM
44 | Cc1ccc(-n2nnc(-c3ccc(S(=O)(=O)N[C@H](Cc4ccccc4)C(=O)O)cc3)n2)cc1 |  | < 0.2 µM | 1.2 µM
45 | O=C(O)[C@@H](Cc1ccccc1)NS(=O)(=O)c1ccc(-c2ccccc2)cc1 |  | 0.31 µM | 291 µM
46 | O=C(NO)C(Cc1ccccc1)NS(=O)(=O)c1ccccc1 (configuration not stated) | 1 µM |  | 
